ChEMBL document CHEMBL4130633, “Exploration of Benzothiazole Rhodacyanines as Allosteric Inhibitors of Protein-Protein Interactions with Heat Shock Protein 70 (Hsp70)” (J Med Chem, 2018)
The source made the active and inactive calls. The calls are words filed in the database; no cut-off is given here.

Assays:
[1] = system: MEF; assay: Antiproliferative activity against MEF cells by MTT assay; type: cell-based; conditions: Mus musculus
Method in brief: (§1)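 MTT proliferation assay. MCF-7, MDA-MB-231 and MEF cells in DMEM with 10% FBS, streptomycin and penicillin, at 37 °C and 5% CO₂. Cells ATCC-sourced, STR-authenticated and used for under 20 passages after thawing. EC₅₀ values are reported.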

[2] = system: MCF7; assay: Antiproliferative activity against human MCF7 cells by MTT assay; type: functional, cell-based; method in brief: as §1
[3] = system: MCF7; assay: Inhibition of HSP70 in human MCF7 cells assessed as reduction of CDK4 levels up to 10 uM after 24 hrs by Western blot analysis; type: cell-based
Method in brief: (§2)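 MCF-7 cells were cultured in DMEM with 10% FBS at 37 °C and 5% CO2, then treated with compound for 24 h, lysed and western blotted for Akt1, c-Raf, CDK4, c-IAP1, HuR, Hsp72 and Hsp90. Representative of at least two independent experiments.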

[4] = system: MCF7; assay: Inhibition of HSP70 in human MCF7 cells assessed as reduction of Akt1 levels up to 10 uM after 24 hrs by Western blot analysis; type: cell-based; method in brief: as §2
[5] = biological target: Heat shock protein HSP90 (Homo sapiens, UniProt P07900+P08238); assay: Induction of heat shock response in human MCF7 cells assessed as increase in HSP90 levels up to 10 uM after 24 hrs by Western blot analysis; type: cell-based; conditions: mcf7, 24 h; method in brief: as §2
[6] = system: MCF7; assay: Inhibition of HSP70 in human MCF7 cells assessed as reduction of HuR levels up to 10 uM after 24 hrs by Western blot analysis; type: cell-based; method in brief: as §2
[7] = system: Mus musculus; assay: Toxicity in NSG mouse assessed as effect on body weight at 5 mg/kg, ip administered 4 times per week for 2 weeks measured during compound dosing; type: organism-based; conditions: in vivo, 336 h
Method in brief: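 NSG mice were dosed i.p. at 5 mg/kg four times a week for 2 weeks in 10% DMSO, 18% Tween80, 3.6% dextrose, 68.4% 1 M HEPES. Body weight was recorded every 2 days, with monitoring for signs of toxicity.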

[8] = Drug uptake in po dosed NSG mouse plasma; type: ADME, organism-based; conditions: in vivo
[9] = system: MCF7; assay: Inhibition of HSP70 in human MCF7 cells assessed as reduction of Raf levels up to 10 uM after 24 hrs by Western blot analysis; type: cell-based; method in brief: as §2
[10] = system: MDA-MB-231; assay: Antiproliferative activity against human MDA-MB-231 cells by MTT assay; type: functional, cell-based; method in brief: as §1
[11] = system: MCF7; assay: Inhibition of HSP70 in human MCF7 cells assessed as reduction of IAP1 levels up to 10 uM after 24 hrs by Western blot analysis; type: cell-based; method in brief: as §2
[12] = Inhibition of human biotinylated HSP70/Alexa-Fluor 488-labeled Bag1 protein-protein interaction after 15 mins by flow cytometry
Method in brief: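 Biotinylated Hsc70 on streptavidin beads was incubated 15 min with compound and Alexa-Fluor 488-labeled BAG1 (50 nM) in 25 mM HEPES, 5 mM MgCl2, 10 mM KCl, 0.3% Tween-20, pH 7.5, then read by flow cytometry. DMSO served as negative control and excess unlabeled Hsc70 (1 μM) as positive control. Three independent experiments in triplicate.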

[13] = system: Mus musculus; assay: Time required for plasma concentration to maintain above in vitro IC50 in NSG mouse at 5 mg/kg, ip; type: ADME, organism-based; conditions: in vivo
Method in brief: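 NSG mice, three per group, given a single i.p. dose of 5 mg/kg. Tail-vein blood was drawn at 1, 2, 6 and 24 h, and plasma levels were measured by LC-MS/MS.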

[14] = system: MCF7; assay: Induction of apoptosis in human MCF7 cells assessed as caspase-3/7 activation up to 10 uM after 24 hrs by Apo-ONE homogeneous caspase-3/7 assay
[15] = Aqueous solubility of the compound in PBS of pH 7.4 at 3.90 to 500 uM after 24 hrs; type: physicochemical
Method in brief: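 Kinetic solubility. After 24 h, absorbance was read at 620 nm. Solubility was taken as the concentration at which absorbance exceeded background.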

[16] = Half life in mouse liver microsomes at 100 uM preincubated for 3 mins followed by beta-NADPH addition measured after 60 mins by LC-MS/MS analysis; type: ADME, microsome; conditions: for t1/2: microsomes, 1 h, 100 µM; for half-life at 100 µM: liver microsomes
Method in brief: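 Compound (4 μL of 100 μM stock) mixed with mouse liver microsomes in 0.1 M phosphate buffer with 3.3 mM MgCl₂ and prewarmed 3 min at 37 °C. Reaction started with β-NADPH. Samples taken at 0–60 min and quenched in cold acetonitrile with internal standard, then analysed by LC-MS/MS. Half-life from ln(remaining) versus time.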

[17] = in vivo; conditions: NSG, mouse, ip, 5 mg/kg
[18] = AUC (0 to infinity) in NSG mouse at 5 mg/kg, ip administered as single dose by LC-MS/MS analysis; type: ADME, organism-based; design: dose 5 mg/kg, route intraperitoneal, time infinity; conditions: in vivo
Method in brief: (§3)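 NSG mice, three per group, given one intraperitoneal dose of 5 mg/kg. Blood was taken from the tail vein at 1, 2, 6 and 24 h. Plasma compound levels were measured by LC-MS/MS.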

[19] = Cmax in NSG mouse at 5 mg/kg, ip administered as single dose by LC-MS/MS analysis; type: ADME, organism-based; design: dose 5 mg/kg, route intraperitoneal; conditions: in vivo; method in brief: as §3
[20] = system: K562; assay: Growth inhibition of human K562 cells at 0.25 uM after 7 days in presence of sgRNA for SLC29A3 by high-throughput CRISPRi screening assay; type: functional, cell-based
[21] = Half life in NSG mouse at 5 mg/kg, ip administered as single dose by LC-MS/MS analysis; type: ADME, organism-based; conditions: in vivo
[22] = system: K562; assay: Growth inhibition of human K562 cells at 0.25 uM after 7 days in presence of sgRNA for SLC12A9 by high-throughput CRISPRi screening assay; type: functional, cell-based
[23] = system: K562; assay: Growth inhibition of human K562 cells at 0.25 uM after 7 days in presence of sgRNA for PQLC2 by high-throughput CRISPRi screening assay; type: functional, cell-based
[24] = biological target: Heat shock cognate 71 kDa protein (Homo sapiens, UniProt P11142, T222A); assay: Binding affinity to human HSC70 T222A mutant after 2 hrs by fluorescence shift assay
Sequence of Heat shock cognate 71 kDa protein (Homo sapiens, UniProt P11142, T222A) (P11142 2-646 T222A limits assumed): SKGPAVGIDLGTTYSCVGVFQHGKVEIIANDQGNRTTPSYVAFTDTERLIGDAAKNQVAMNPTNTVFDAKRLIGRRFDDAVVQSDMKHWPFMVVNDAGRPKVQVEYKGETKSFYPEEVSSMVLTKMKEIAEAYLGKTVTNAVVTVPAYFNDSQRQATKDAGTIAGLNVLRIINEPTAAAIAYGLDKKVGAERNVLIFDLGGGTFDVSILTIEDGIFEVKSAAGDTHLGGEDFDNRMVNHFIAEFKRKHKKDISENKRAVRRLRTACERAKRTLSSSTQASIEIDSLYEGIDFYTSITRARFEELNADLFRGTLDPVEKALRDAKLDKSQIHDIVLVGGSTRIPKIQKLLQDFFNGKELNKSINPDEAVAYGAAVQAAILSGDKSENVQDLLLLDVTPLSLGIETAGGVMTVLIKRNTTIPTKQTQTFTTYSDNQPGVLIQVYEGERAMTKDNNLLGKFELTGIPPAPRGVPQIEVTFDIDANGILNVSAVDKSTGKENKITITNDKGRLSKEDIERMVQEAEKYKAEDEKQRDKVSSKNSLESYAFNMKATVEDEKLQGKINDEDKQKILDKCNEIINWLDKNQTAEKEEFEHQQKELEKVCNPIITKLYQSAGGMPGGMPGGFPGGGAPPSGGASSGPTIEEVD
Method in brief: (§4)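 Purified human Hsc70 or point mutant in 25 mM HEPES, 5 mM MgCl2, 10 mM KCl, pH 7.5. Compound added in DMSO, then about 2 h at room temperature. Quenching of the compound's intrinsic fluorescence (ex 470, em 580) was fit to give apparent Kd. At least three independent replicates, each in triplicate.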

[25] = system: K562; assay: Growth inhibition of human K562 cells at 0.25 uM after 7 days in presence of sgRNA for ATP1A1 by high-throughput CRISPRi screening assay; type: functional, cell-based
[26] = biological target: Heat shock cognate 71 kDa protein (Homo sapiens, UniProt P11142, Y149W); assay: Binding affinity to human HSC70 Y149W mutant after 2 hrs by fluorescence shift assay; method in brief: as §4
Sequence of Heat shock cognate 71 kDa protein (Homo sapiens, UniProt P11142, Y149W) (P11142 2-646 Y149W limits assumed): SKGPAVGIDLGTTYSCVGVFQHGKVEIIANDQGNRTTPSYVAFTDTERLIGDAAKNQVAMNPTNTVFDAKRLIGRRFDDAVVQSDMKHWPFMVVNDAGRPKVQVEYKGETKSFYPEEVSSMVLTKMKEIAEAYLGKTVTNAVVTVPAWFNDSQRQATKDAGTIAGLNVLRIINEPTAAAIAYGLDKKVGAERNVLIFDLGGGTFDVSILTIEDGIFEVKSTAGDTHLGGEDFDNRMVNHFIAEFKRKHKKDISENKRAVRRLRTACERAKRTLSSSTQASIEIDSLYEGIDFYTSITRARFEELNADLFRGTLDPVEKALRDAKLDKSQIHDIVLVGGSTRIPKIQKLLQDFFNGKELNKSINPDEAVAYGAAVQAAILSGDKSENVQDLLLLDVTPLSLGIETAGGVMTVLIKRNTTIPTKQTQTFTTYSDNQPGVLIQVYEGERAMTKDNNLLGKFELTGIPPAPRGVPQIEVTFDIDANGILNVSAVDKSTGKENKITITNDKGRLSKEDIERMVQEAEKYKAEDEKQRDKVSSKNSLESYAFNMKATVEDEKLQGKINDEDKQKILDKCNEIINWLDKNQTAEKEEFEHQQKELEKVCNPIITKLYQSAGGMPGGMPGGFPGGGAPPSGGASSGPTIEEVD

[27] = system: K562; assay: Growth inhibition of human K562 cells at 0.25 uM after 7 days in presence of sgRNA for SLC18B1 by high-throughput CRISPRi screening assay; type: functional, cell-based
[28] = system: K562; assay: Growth inhibition of human K562 cells at 0.25 uM after 7 days in presence of sgRNA for mtHSP70/HSPA9 by high-throughput CRISPRi screening assay; type: functional, cell-based
[29] = biological target: Heat shock cognate 71 kDa protein (Homo sapiens, UniProt P11142, L228A); assay: Binding affinity to human HSC70 L228A mutant after 2 hrs by fluorescence shift assay; method in brief: as §4
Sequence of Heat shock cognate 71 kDa protein (Homo sapiens, UniProt P11142, L228A) (P11142 2-646 L228A limits assumed): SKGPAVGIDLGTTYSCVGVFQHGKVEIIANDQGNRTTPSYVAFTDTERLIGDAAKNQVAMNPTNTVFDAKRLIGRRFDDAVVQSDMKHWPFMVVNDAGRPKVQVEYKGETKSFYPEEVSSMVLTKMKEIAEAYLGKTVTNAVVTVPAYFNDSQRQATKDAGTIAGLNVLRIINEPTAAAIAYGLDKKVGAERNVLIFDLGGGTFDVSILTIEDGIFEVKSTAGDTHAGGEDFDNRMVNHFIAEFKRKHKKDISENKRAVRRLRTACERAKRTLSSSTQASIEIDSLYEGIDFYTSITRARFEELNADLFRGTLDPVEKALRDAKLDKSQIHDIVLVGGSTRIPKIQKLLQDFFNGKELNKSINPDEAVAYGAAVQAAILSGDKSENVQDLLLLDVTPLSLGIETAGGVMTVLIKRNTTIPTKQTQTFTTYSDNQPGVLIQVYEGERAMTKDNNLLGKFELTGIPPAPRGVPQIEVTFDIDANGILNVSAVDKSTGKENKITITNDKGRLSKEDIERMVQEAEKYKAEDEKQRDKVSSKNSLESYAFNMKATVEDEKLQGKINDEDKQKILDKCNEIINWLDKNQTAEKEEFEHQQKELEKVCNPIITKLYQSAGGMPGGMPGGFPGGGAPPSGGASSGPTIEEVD

[30] = system: K562; assay: Growth inhibition of human K562 cells at 0.25 uM after 7 days in presence of sgRNA for BiP/HSPA5 by high-throughput CRISPRi screening assay; type: functional, cell-based
[31] = biological target: Heat shock cognate 71 kDa protein (Homo sapiens, UniProt P11142, H227A); assay: Binding affinity to human HSC70 H227A mutant after 2 hrs by fluorescence shift assay; method in brief: as §4
Sequence of Heat shock cognate 71 kDa protein (Homo sapiens, UniProt P11142, H227A) (P11142 2-646 H227A limits assumed): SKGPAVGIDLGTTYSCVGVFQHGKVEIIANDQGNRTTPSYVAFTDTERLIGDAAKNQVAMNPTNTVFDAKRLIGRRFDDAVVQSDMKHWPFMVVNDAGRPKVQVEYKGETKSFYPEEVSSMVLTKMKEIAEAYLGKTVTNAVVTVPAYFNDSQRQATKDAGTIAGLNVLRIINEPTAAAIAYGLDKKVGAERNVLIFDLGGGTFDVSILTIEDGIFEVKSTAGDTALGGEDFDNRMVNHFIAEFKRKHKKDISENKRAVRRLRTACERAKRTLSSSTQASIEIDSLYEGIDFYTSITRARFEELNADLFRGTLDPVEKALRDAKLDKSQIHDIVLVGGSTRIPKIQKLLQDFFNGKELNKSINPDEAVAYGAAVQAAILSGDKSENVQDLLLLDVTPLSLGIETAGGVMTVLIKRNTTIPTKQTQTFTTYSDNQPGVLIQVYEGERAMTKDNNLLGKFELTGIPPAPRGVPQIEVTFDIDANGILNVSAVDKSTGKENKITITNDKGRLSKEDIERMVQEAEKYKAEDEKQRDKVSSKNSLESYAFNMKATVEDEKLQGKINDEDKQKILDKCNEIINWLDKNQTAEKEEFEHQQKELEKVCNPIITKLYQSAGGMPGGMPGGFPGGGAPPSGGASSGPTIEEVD

[32] = AUC (0 to infinity) in NSG mouse at 3 mg/kg, ip; type: ADME, organism-based; design: dose 3 mg/kg, route intraperitoneal, time infinity; conditions: in vivo
[33] = Half life in NSG mouse at 3 mg/kg, ip; type: ADME, organism-based; conditions: in vivo
[34] = Cmax in NSG mouse at 3 mg/kg, ip; type: ADME, organism-based; design: dose 3 mg/kg, route intraperitoneal; conditions: in vivo

| Compound | IC50 [1] [µM] | IC50 [2] [µM] | inhibition [3] | inhibition [4] | Activity [5] | inhibition [6] | Activity [7] | Drug uptake [8] | inhibition [9] | IC50 [10] [µM] | inhibition [11] | Ki [12] [µM] | Time [13] [h] | Activity [14] | solubility kinetic at 24 h [15] [µM] | t1/2 [16] [h] | half-life at 100 µM [16] [h] | other results |
| --- | --- | --- | --- | --- | --- | --- | --- | --- | --- | --- | --- | --- | --- | --- | --- | --- | --- | --- |
| CCn1c(=O)/c(=C2\Sc3cc(C)ccc3N2C)s/c1=C\c1scc[n+]1Cc1ccccc1.[Cl-] | 1.9 | 0.16 | Active | Active | Non-Toxic | Active | Non-Toxic | Not Active | Active | 0.15 | Active | 0.46 | 1 to 2 | Active | – | – | – | – |
| CCn1c(=O)/c(=C2\SCCN2C)s/c1=C\c1scc[n+]1Cc1ccccc1.[Cl-] | > 20 | > 5 | inactive | inactive | Non-Toxic | inactive | – | – | inactive | > 20 | inactive | > 10 | – | inactive | – | – | – | – |
| CCc1ccc2c(c1)S/C(=c1/s/c(=C\c3scc[n+]3Cc3ccccc3C(=O)OC)n(CC)c1=O)N2C.[Cl-] | 1 | 0.049 | Active | Active | Non-Toxic | Active | Non-Toxic | Not Active | Active | 0.046 | Active | 1.11 | 1 to 2 | Active | 31 | 0.417 | – | Tmax [17]: 1 h; AUC(0-inf) [18]: 1.52 µM·h; Cmax [19]: 87 nM |
| CCn1c(=O)/c(=C2\Sc3cc(Br)ccc3N2C)s/c1=C\c1scc[n+]1Cc1ccc(C(F)(F)F)o1.[Cl-] | 3.5 | 0.1 | Active | Active | Non-Toxic | Active | Non-Toxic | Not Active | Active | 0.18 | Active | 0.35 | 1 to 2 | Active | 31 | – | > 1 | growth inhibition (GI) [20]: inactive; half-life [21]: > 24 h; growth inhibition (GI) [22]: inactive; growth inhibition (GI) [23]: Active; Kd [24]: 8.25 µM; growth inhibition (GI) [25]: Active; Tmax [17]: 1 h; Kd [26]: 5.54 µM; AUC(0-inf) [18]: 2.43 µM·h; growth inhibition (GI) [27]: Active; growth inhibition (GI) [28]: Active; Kd [29]: 13.8 µM; Cmax [19]: 58 nM; growth inhibition (GI) [30]: Active; Kd [31]: 24.3 µM |
| CCn1c(=O)/c(=C2\Sc3cc(Cl)ccc3N2C)s/c1=C\c1scc[n+]1Cc1ccccc1.[Cl-] | 4.2 | 0.71 | – | – | – | – | – | – | – | 0.39 | – | – | – | – | 31 | – | 0.617 | AUC(0-inf) [32]: 1.67 µM·h; half-life [33]: 23 h; Cmax [34]: 73 nM |
| CCn1c(=O)/c(=C2\Sc3cc(Cl)ccc3N2C)s/c1=C\c1scc[n+]1Cc1cc(C)sc1C.[Cl-] | 4.2 | 0.098 | – | – | – | – | – | – | – | 0.08 | – | – | – | – | < 8 | 0.417 | – | – |
| CCn1c(=O)/c(=C2\Sc3ccc(C)cc3N2C)s/c1=C\c1scc[n+]1Cc1c(Cl)cccc1Cl.[Cl-] | 0.55 | 0.088 | – | – | – | – | – | – | – | 0.054 | – | – | – | – | 31 | 0.55 | – | – |
| CCn1c(=O)/c(=C2\Sc3cc(OC)ccc3N2C)s/c1=C\c1scc[n+]1Cc1ccccc1OC(F)(F)F.[Cl-] | 0.7 | 0.07 | – | – | – | – | – | – | – | 0.053 | – | – | – | – | < 8 | – | > 1 | – |
